{"source": "paper PMC11094418", "about": "(Clinical Cancer Research, 2024)", "key": {"[1]": {"test_system": "HCT116 KRAS-mutant colorectal cancer xenograft model", "assay": "HCT116 xenograft in Balb/c nude mice", "type": "in vivo", "settings": "42 days", "outline": "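Female Balb/c nude mice aged 6–9 weeks, inoculated subcutaneously with 5 million HCT116 cells and randomized at 100–150 mm3. Groups received vehicle, oral test compound (0.5% methylcellulose + 0.1% Tween80 suspension), an i.p. chemotherapy agent in saline, or the combination for 42 days. Tumor volume and body weight were measured twice weekly. Mean ± SEM, n=7–8/group.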"}, "[2]": {"test_system": "DLD1 isogenic KRAS^WT/G13D (KRAS MUT) and KRAS^WT/− (KRAS WT) colorectal cancer cells", "assay": "analysis of mitotic cells by flow cytometry", "type": "cell-based", "settings": "100 nmol/L, 24 hours, Fig. 1B"}, "[3]": {"test_system": "DLD1 isogenic KRAS^WT/G13D (KRAS MUT) and KRAS^WT/− (KRAS WT) colorectal cancer cells", "assay": "proliferation assay, cell viability by CellTiterGlo", "type": "cell-based", "settings": "72 hours, Fig. 1A"}, "[4]": {"settings": "cited from earlier work"}, "[5]": {"assay": "phase Ib safety: onvansertib-related AEs", "type": "in vivo, human", "settings": "all dose levels", "outline": "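Oral test compound was dose-escalated (3+3 design; 12, 15, 18 mg/m2) on days 1–5 and 15–19 of 28-day cycles. It was given with FOLFIRI and bevacizumab 5 mg/kg i.v. on days 1 and 15. Patients receiving ≥1 dose were evaluable. AEs were graded by NCI CTCAE v4.03, investigators assigned causality, and data were summarized descriptively.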"}, "[6]": {"assay": "phase Ib pharmacokinetics, plasma, day 5 of cycle 1, LC/MS-MS", "type": "in vivo, human", "outline": "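Oral test compound was given on days 1–5 and 15–19 of 28-day cycles with FOLFIRI/bevacizumab. Blood was drawn on cycle 1 day 5 at predose and at 1, 2, 3, 4, 8, 24, 48 and 72 h postdose. Plasma drug concentrations were measured by LC/MS-MS, and pharmacokinetic parameters were calculated from these.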"}}, "data": [{"compound": "CCc1c2c(nc3ccc(OC(=O)N4CCC(N5CCCCC5)CC4)cc13)-c1cc3c(c(=O)n1C2)COC(=O)[C@]3(O)CC", "note": "[irinotecan, reference compound]", "values": [{"measurement": "tumor growth compared with the vehicle-treated group", "setting": "[1]; intraperitoneally, 5 mg/kg, twice a week", "result": "significantly reduced tumor growth"}]}, {"compound": "CN1CCN(c2ccc(OC(F)(F)F)c(Nc3ncc4c(n3)-c3c(c(C(N)=O)nn3CCO)CC4)c2)CC1", "note": "[onvansertib]", "values": [{"measurement": "mitotic arrest in DLD1 KRAS MUT cells compared with KRAS WT cells", "setting": "[2]", "result": "increased"}, {"measurement": "cell death in DLD1 KRAS MUT cells compared with KRAS WT cells", "setting": "[3]", "result": "increased"}, {"measurement": "human half-life", "setting": "[4]; oral", "result": "approximately 24 hours"}, {"measurement": "dose-limiting toxicities (DLT)", "setting": "[4]; single agent, 6, 12, and 24 mg/m^2/day for 5 out of 21 days", "result": "no dose-limiting toxicities"}, {"measurement": "G3/G4 neutropenia, patients", "setting": "[5]", "result": 28, "unit": "%"}, {"measurement": "diarrhea, patients", "setting": "[5]", "result": 50, "unit": "%"}, {"measurement": "fatigue, patients", "setting": "[5]", "result": 44, "unit": "%"}, {"measurement": "nausea, patients", "setting": "[5]", "result": 50, "unit": "%"}, {"measurement": "number of onvansertib-related G3 or G4 AEs", "setting": "[5]", "result": 15}, {"measurement": "vomiting, patients", "setting": "[5]", "result": 22, "unit": "%"}, {"measurement": "AUC0–24", "setting": "[6]; 12 mg/m^2, mean ± SD", "result": "2,020 ± 880 ng/mL.hours"}, {"measurement": "Cmax", "setting": "[6]; 12 mg/m^2, mean ± SD", "result": "163 ± 82", "unit": "ng/mL"}, {"measurement": "Tmax", "setting": "[6]; 12 mg/m^2, mean ± SD", "result": "5.29 ± 8.32", "unit": "h"}, {"measurement": "t1/2", "setting": "[6]; 12 mg/m^2, mean ± SD", "result": "13.8 ± 2.1", "unit": "h"}, {"measurement": "AUC0–24", "setting": "[6]; 15 mg/m^2, mean ± SD", "result": "1,520 ± 650 ng/mL.hours"}, {"measurement": "Cmax", "setting": "[6]; 15 mg/m^2, mean ± SD", "result": "169 ± 64", "unit": "ng/mL"}, {"measurement": "Tmax", "setting": "[6]; 15 mg/m^2, mean ± SD", "result": "1.80 ± 0.84", "unit": "h"}, {"measurement": "t1/2", "setting": "[6]; 15 mg/m^2, mean ± SD", "result": "13.9 ± 4.3", "unit": "h"}, {"measurement": "AUC0–24", "setting": "[6]; 18 mg/m^2, mean ± SD", "result": "2,290 ± 730 ng/mL.hours"}, {"measurement": "Cmax", "setting": "[6]; 18 mg/m^2, mean ± SD", "result": "191 ± 25", "unit": "ng/mL"}, {"measurement": "Tmax", "setting": "[6]; 18 mg/m^2, mean ± SD", "result": "2.40 ± 1.20", "unit": "h"}, {"measurement": "t1/2", "setting": "[6]; 18 mg/m^2, mean ± SD", "result": "13.8 ± 2.3", "unit": "h"}, {"measurement": "terminal half-life in plasma", "setting": "[6]; all dose levels", "result": "around 14 hours"}, {"measurement": "tumor growth compared with the vehicle-treated group", "setting": "[1]; oral, 45 mg/kg, daily", "result": "significantly reduced tumor growth"}]}]}
